Source: the array DNA melting data of Ke et al. (doi:10.1101/2024.01.08.574731)

What was measured:
[1] = melting temperature; fluorescence melt of hairpins on a sequencing array, two-state fit, raised by 9.35 °C to match UV melts; conditions: sodium 0.088 M
Outline: (§1)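 Melting temperature and folding enthalpy were obtained by bootstrapped two-state fitting. Fits used Cy3 fluorescence of library hairpins with annealed Cy3 and quencher oligos on a sequenced MiSeq flow cell, imaged in 50 mM Na-HEPES pH 8.0, 25 mM NaCl in 2.5 °C steps up to 60 °C and normalised to pre-quench Cy3 and control constructs. Four replicates were combined by inverse-variance weighting, and fitted temperatures were raised by 9.35 °C to match UV melts.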

[2] = folding enthalpy; higher = less favourable; fluorescence melt of hairpins on a sequencing array, two-state fit; conditions: sodium 0.088 M
Outline: as §1

Sequence	Tm [1]	folding enthalpy [2]
GCGATTGGAAACGATCGC (((((.(....).)))))	56.4 °C	-49 kcal/mol
GCGCAAACGAAAGTTCGC (((..(((....))))))	46.7 °C	-22.6 kcal/mol
GCGCACGAAAGTGTTCGC ((((((....)))..)))	48.2 °C	-22.1 kcal/mol
GCGCACGGAAACGTGCAC (.(((((....))))).)	52.2 °C	-10.1 kcal/mol
GCGCAGCGAAAGCAACGC (((..((....))..)))	49.6 °C	-10.2 kcal/mol
GCGCAGCGAAAGCAGTGC ((.(.((....)).).))	54.4 °C	-12 kcal/mol
GCGCAGCGAAAGCGACGC (((..((....))..)))	57.6 °C	-15.8 kcal/mol
GCGCAGCGAAAGCGCCGC (((..((....))..)))	59.4 °C	-13.1 kcal/mol
GCGCAGCGAAAGCGGGGC ((.(.((....)).).))	57.6 °C	-14.3 kcal/mol
GCGCAGCGAAAGCTAGGC ((..(((....)))..))	39.7 °C	-5.67 kcal/mol
GCGCAGCGAAAGCTCGC (((.(((....))))))	63.3 °C	-15.8 kcal/mol
GCGCAGCGAAAGCTCGGC ((..(((....)))..))	40.3 °C	-7.59 kcal/mol
GCGCAGCGAAAGCTTAGC ((..(((....)))..))	40.5 °C	-9.17 kcal/mol
GCGCAGCGAAAGCTTGGC ((..(((....)))..))	38.5 °C	-6.35 kcal/mol
GCGCAGGGAAACCCGCGC ((((.((....)).))))	66.8 °C	-34 kcal/mol
GCGCAGGGAAACCTGTGC ((.((((....)))).))	57.7 °C	-28 kcal/mol
GCGCATCCGAAAGGACGC (((..(((....))))))	50.2 °C	-20.5 kcal/mol
GCGCATGGAAACGTGTGC ((.((.(....).)).))	46.6 °C	-36.7 kcal/mol
GCGCCAGGAAACCGACGC (((.(.(....).).)))	39.4 °C	-29.5 kcal/mol
GCGCCCGAAAGGGAACGC ((((((....)))..)))	54.7 °C	-33.4 kcal/mol
GCGCCCGAAAGGGATCGC ((((((....)))..)))	51.8 °C	-20.4 kcal/mol
GCGCCCGAAAGGGCCCGC ((((((....)))..)))	44.7 °C	-9.91 kcal/mol
GCGCCCGAAAGGGTACGC ((((((....)))..)))	55.1 °C	-27.4 kcal/mol

Sequence	Tm [1]	folding enthalpy [2]
GCGCCCGCGAAAGCGCGC (((..(((....))))))	58.5 °C	-16.2 kcal/mol
GCGCCGCGAAAGCAACGC (((..((....))..)))	51.1 °C	-18.1 kcal/mol
GCGCCGCGAAAGCAGAGC ((.(.((....)).).))	66.7 °C	-27.8 kcal/mol
GCGCCGCGAAAGCCACGC (((..((....))..)))	50.1 °C	-17.4 kcal/mol
GCGCCGCGAAAGCCGAGC ((.(.((....)).).))	50.5 °C	-18.9 kcal/mol
GCGCCGCGAAAGCGAGGC ((..(((....)))..))	54.8 °C	-13.7 kcal/mol
GCGCCGCGAAAGCGCTGC ((..(((....)))..))	61.1 °C	-15.6 kcal/mol
GCGCCGCGAAAGCGTAGC ((..(((....)))..))	59.1 °C	-13.5 kcal/mol
GCGCCGCGAAAGCTACGC (((..((....))..)))	53.5 °C	-20.9 kcal/mol
GCGCCGCGAAAGCTGGGC ((.(.((....)).).))	57 °C	-16.1 kcal/mol
GCGCCGGCGAAAGCCCGC (((..(((....))))))	55.5 °C	-15.2 kcal/mol
GCGCCTCCGAAAGGACGC (((..(((....))))))	50.1 °C	-25.2 kcal/mol
GCGCCTCGAAAGAGACGC (((.(((....))).)))	59.4 °C	-25.5 kcal/mol
GCGCCTGCGAAAGCACGC (((..(((....))))))	47.7 °C	-16.7 kcal/mol
GCGCCTGGAAACAGACGC (((.(((....))).)))	55.8 °C	-29.4 kcal/mol
GCGCCTTCGAAAGAACGC (((..(((....))))))	38.6 °C	-19.2 kcal/mol
GCGCGAACGAAAGTTCGC (((..(((....))))))	68.4 °C	-6.27 kcal/mol
GCGCGACGAAAGTCTCGC (((.(((....))).)))	60.6 °C	-34.3 kcal/mol
GCGCGAGGAAACTTGCGC ((((.((....)).))))	65.6 °C	-38.1 kcal/mol
GCGCGCGAAAGCGTTCGC ((((((....)))..)))	53.3 °C	-14.6 kcal/mol
GCGCGGCGAAAGCACCGC (((..((....))..)))	56.1 °C	-16.6 kcal/mol
GCGCGGCGAAAGCCCCGC (((.(((....))).)))	59.4 °C	-37.7 kcal/mol
GCGCGGCGAAAGCGGGGC ((.(.((....)).).))	64.4 °C	-27.7 kcal/mol

Sequence	Tm [1]	folding enthalpy [2]
GCGCGGCGAAAGCTGAGC ((.(.((....)).).))	63.2 °C	-31.1 kcal/mol
GCGCGGCGAAAGCTTCGC (((..((....))..)))	55.8 °C	-20.8 kcal/mol
GCGCGGGGAAACCCACGC (((.(((....))).)))	61.6 °C	-35 kcal/mol
GCGCGTACGAAAGTACGC (((..(((....))))))	63.2 °C	-6.65 kcal/mol
GCGCTACGAAAGTAACGC (((.(((....))).)))	56.5 °C	-41.1 kcal/mol
GCGCTAGCGAAAGCTCGC (((..(((....))))))	45.4 °C	-10.7 kcal/mol
GCGCTAGGAAACCAACGC (((.(.(....).).)))	28.6 °C	-10.5 kcal/mol
GCGCTAGGAAACCAGCAC (.(((.(....).))).)	26.8 °C	-9.67 kcal/mol
GCGCTAGGAAACTAGCAC (.(((((....))))).)	44 °C	-15.4 kcal/mol
GCGCTAGGAAACTAGTGC ((.((((....)))).))	53.3 °C	-44.7 kcal/mol
GCGCTCACGAAAGTGCGC (((..(((....))))))	60 °C	-37.8 kcal/mol
GCGCTCCCGAAAGGGCGC (((..(((....))))))	62.2 °C	-35 kcal/mol
GCGCTCCGAAAGGACCGC (((.(((....))).)))	53 °C	-44.6 kcal/mol
GCGCTCGAAAGAGACCGC ((((((....)))..)))	44.9 °C	-21.8 kcal/mol
GCGCTCGAAAGAGCCGC ((((((....))).)))	62.4 °C	-18.7 kcal/mol
GCGCTCGAAAGAGTACGC ((((((....)))..)))	50 °C	-25.6 kcal/mol
GCGCTGCGAAAGCACGC (((.(((....))))))	69.2 °C	-17.6 kcal/mol
GCGCTGCGAAAGCGACGC (((..((....))..)))	63.7 °C	-26.8 kcal/mol
GCGCTGCGAAAGCGGGGC ((.(.((....)).).))	67.8 °C	-28.8 kcal/mol
GCGCTGCGAAAGCTACGC (((..((....))..)))	55.8 °C	-23 kcal/mol
GCGCTGGGAAACCAGCAC (.(((((....))))).)	50.4 °C	-11.9 kcal/mol
GCGCTGGGAAACCAGTGC ((.((((....)))).))	60.6 °C	-45.9 kcal/mol
GCGCTTACGAAAGTACGC (((..(((....))))))	46.2 °C	-21.4 kcal/mol

Sequence	Tm [1]	folding enthalpy [2]
GCGCTTGCGAAAGCACGC (((..(((....))))))	55.2 °C	-15.9 kcal/mol
GCGGAACGAAAGTTCGC (((.(((....))))))	58.9 °C	-24.4 kcal/mol
GCGGAATCCCGC ((((....))))	53.9 °C	-22.1 kcal/mol
GCGGAATCGAAAGATCGC (((..(((....))))))	45.5 °C	-25.8 kcal/mol
GCGGACACGAAAGTGCGC (((..(((....))))))	55.6 °C	-26.1 kcal/mol
GCGGACCACCGC ((((....))))	59.9 °C	-24.2 kcal/mol
GCGGACGAAAGTCAACGC ((((((....)))..)))	54.3 °C	-42 kcal/mol
GCGGACGAAAGTCTCGC ((((((....))).)))	55.2 °C	-18.9 kcal/mol
GCGGACGAAAGTCTTCGC ((((((....)))..)))	45.9 °C	-23.4 kcal/mol
GCGGACGCCGC ((((...))))	58.3 °C	-19.1 kcal/mol
GCGGACGGAAACATCCGC (((((.(....).)))))	52.9 °C	-39.2 kcal/mol
GCGGACGGAAACGTCTGC ((.((((....)))).))	65.9 °C	-36.3 kcal/mol
GCGGACTACCGC ((((....))))	54 °C	-27.9 kcal/mol
GCGGAGAAATCCGC (((((....)))))	61.8 °C	-29.1 kcal/mol
GCGGAGCGAAAGCACTGC ((.(.((....)).).))	50 °C	-12.7 kcal/mol
GCGGAGCGAAAGCATCGC (((..((....))..)))	55.7 °C	-15.7 kcal/mol
GCGGAGGACCGC ((((....))))	52.4 °C	-19.5 kcal/mol
GCGGAGGCCGC ((((...))))	58.9 °C	-18 kcal/mol
GCGGATCACCGC ((((....))))	59 °C	-25.8 kcal/mol
GCGGATCGAAAGATACGC (((.(((....))).)))	68.7 °C	-40.3 kcal/mol
GCGGATCGAAAGATGCGC (((.(((....))).)))	66.3 °C	-38.6 kcal/mol
GCGGATGCGAAAGCACGC (((..(((....))))))	56.6 °C	-15.8 kcal/mol
GCGGATGGAAACATCCAC (.(((((....))))).)	45.3 °C	-14.7 kcal/mol
